Measured values collected from several papers.
HTR2A: 5-hydroxytryptamine receptor 2A (HTR2A, Homo sapiens, UniProt P28223)
SRD5A1: 3-oxo-5-alpha-steroid 4-dehydrogenase 1 (SRD5A1, Homo sapiens, UniProt P18405)
CNR1: Cannabinoid receptor 1 (CNR1, Homo sapiens, UniProt P21554)

COc1cc2c3c(c1OC)-c1c(OC)ccc(N4CCOCC4)c1CC3N(C)CC2 (stereo not drawn)
inhibition (HTR2A; ligand displacement, radioligand; 10 µM): 49%

COC(=O)C=Cc1ccc(OC(C)=O)c(OC)c1
inhibition (SRD5A1; enzyme activity in cells, inhibitor; HaCaT; 50 µM): 26.4%

CCN1/C(=C/C(C)=O)Sc2ccc(F)cc21
inhibition (Endothelin-1 receptor (EDNRA, Homo sapiens, UniProt P25101); ligand displacement, radioligand; 10 µM): 9.86%

O=C(O)/C=C/c1ccc(O)c(O)c1
inhibition (SRD5A1; enzyme activity in cells, inhibitor; HaCaT; 50 µM): 6.07%

Cc1cc(O)c(-c2ccc([C@@H](C)CN(C)C)cc2)c2c1[nH]c(=O)c1sccc12
inhibition (Serine/threonine-protein kinase A-Raf (ARAF, Homo sapiens, UniProt P10398); enzyme activity, inhibitor; 0.1 µM, lysate): -26%

NC/C(=C\F)COc1cccc(Cn2c(=S)[nH]c(=O)c3[nH]cnc32)c1
inhibition (CNR1; ligand displacement, radioligand; 10 µM): < 50%

COC(=O)C=Cc1ccc(OC(C)=O)c(OC(C)=O)c1
inhibition (SRD5A1; enzyme activity in cells, inhibitor; HaCaT; 50 µM): 25.1%

COc1cc2c3c(c1OC)-c1c(OC)ccc(NC(C)=O)c1CC3N(C)CC2 (stereo not drawn)
inhibition (HTR2A; ligand displacement, radioligand; 10 µM): 9%

Cc1cc(F)cc2c(CCC(=O)N[C@@H]3C(=O)NC[C@H]3O)c(-c3ccc(F)cc3)[nH]c12
inhibition (CNR1; cell-free assay; 10 µM): -2%
